Assay results from article PMC3377336 (EMBO Molecular Medicine, 2010).
Counter-ions that a name gives are not always drawn. Like-named read-outs stand apart in the source and are kept apart here. Blank lines part the entries; values can stand above or below the compound they belong to.

Legend:
NB TICs [1] = assay: Sphere-formation secondary assay, NB TICs; format: cell-based, human; details: for Fold difference in potency (EC50, sphere formation) NB TICs vs SKPs: text and legends
NB67 cells [2] = tested on: NB67 cells
NB67 cells [3] = assay: Secondary assay on NB67 TICs; details: same patient as NB12, 2 years later
NB12 xenograft tumours [4] = assay: NB12 xenograft tumours in NOD/SCID mice; format: in vivo; details: 14 days
SMS-KCNR cells = assay: Sphere-formation secondary assay, SMS-KCNR; format: cell-based, human; details: up to doses of 1 µM
[5] = tested on: p70S6K and S6RP phosphorylation; assay: Immunoblot of mTOR target proteins; format: cell-based, human; details: 50 nM, 1 h
NB12 xenograft tumours [6] = assay: Sphere formation of cells re-isolated from treated NB12 xenograft tumours; format: in vivo, NOD/SCID mice; details: dissociated tumours, methylcellulose, 10 days; 3 mg/kg IP daily
NB12 TICs = assay: Cell viability by trypan blue exclusion; format: cell-based, human; details: 50 nM rapamycin
NB TICs [7] = assay: Apoptosis: nuclear morphology, sub-2n DNA content, cleaved PARP; format: cell-based, human; details: 50 nM rapamycin
Procedure, shortened: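 NB12 cells (40,000) on lysine/laminin-coated chamber slides, treated in duplicate 24 h after plating, then fixed with 4% paraformaldehyde and 0.5 µg/ml Hoechst 33342; nuclei counted in 15 random fields. For DNA content and blots, 200,000 NB TICs per 25 cm2 flask were treated 48 h post-plating. Cells were ethanol-fixed, RNaseA/propidium iodide 1 h 37 °C, flow cytometry. NP-40 lysates were immunoblotted for cleaved PARP.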

SH-SY5Y cells = assay: alamarBlue dose-response assay; format: cell-based, human; details: serial dilutions, alamarBlue day 6, read day 7
SK-N-AS cells = assay: alamarBlue dose-response assay; format: cell-based, human; details: serial dilutions, alamarBlue day 6, read day 7
SKPs = assay: Sphere-formation secondary assay, SKPs; format: cell-based, human; details: up to doses of 1 µM
NB88R2 xenograft tumours = NB88R2 xenograft tumours in NOD/SCID mice; format: in vivo; details: NB88 tumours; 3 mg/kg IP daily, 14 days

Compound: COc1ccc2c(c[n+](C)c3c4cc5c(cc4ccc23)OCO5)c1OC [Chelerythrine chloride]
Selective cytotoxicity for NB TICs (PKC inhibitors) (NB TICs [1]; sphere formation, NB TICs vs SKPs): selectively cytotoxic

Compound: COc1cc2c(c(OC)c1OC)-c1ccc(OC)c(=O)cc1[C@@H](NC(C)=O)CC2 [Colchicine]
Cytotoxicity to NB67 cells (NB67 cells [2]): not cytotoxic

Compound: CO[C@H]1C=C[C@@]23c4cc5c(cc4CN(C[C@@H]2O)[C@H]3C1)OCO5 [Crinamine]
Fold difference in potency (EC50, sphere formation) NB TICs vs SKPs (NB TICs [1]): > 50 fold

Fold difference in potency (EC50, sphere formation) NB TICs vs SKPs (NB TICs [1]): 3-50 fold
Compound: C=C1C(=O)O[C@H]2[C@H]1CC/C(C)=C/CC[C@@]1(C)O[C@@H]21 [Parthenolide]

Compound: COc1cc([C@@H]2c3cc4c(cc3[C@H](O)[C@H]3COC(=O)[C@H]23)OCO4)cc(OC)c1OC [Podophyllotoxin]
Cytotoxicity to NB67 cells (NB67 cells [2]): not cytotoxic

Fold difference in potency (EC50, sphere formation) NB TICs vs SKPs (NB TICs [1]): 3-50 fold
Compound: CCN(CC)CCCC(C)Nc1c2ccc(Cl)cc2nc2ccc(OC)cc12 (stereo not drawn) [Quinacrine dihydrochloride]

Fold difference in potency (EC50, sphere formation) NB TICs vs SKPs (NB TICs [1]): > 10 fold
Compound: COc1cc([C@@H]2c3cc4c(cc3[C@@H](O[C@@H]3O[C@@H]5CO[C@@H](c6cccs6)O[C@H]5[C@H](O)[C@H]3O)[C@H]3COC(=O)[C@H]23)OCO4)cc(OC)c1O [Teniposide]

Fold difference in potency (EC50, sphere formation) NB TICs vs SKPs (NB TICs [1]): > 10 fold
Compound: CC[C@]1(O)C[C@@H]2CN(CCc3c([nH]c4ccccc34)[C@@](C(=O)OC)(c3cc4c(cc3OC)N(C)[C@H]3[C@@](O)(C(=O)OC)[C@H](OC(C)=O)[C@]5(CC)C=CCN6CC[C@]43[C@@H]65)C2)C1 [Vinblastine sulfate]
Cytotoxicity to NB67 cells (NB67 cells [3]): not cytotoxic
Reduction of tumour weight relative to vehicle-treated controls (NB12 xenograft tumours [4]; 0.25 mg/kg IP daily): 43.4%

Compound: CC[C@]1(O)C[C@H]2CN(CCc3c([nH]c4ccccc34)[C@@](C(=O)OC)(c3cc4c(cc3OC)N(C=O)[C@H]3[C@@](O)(C(=O)OC)[C@H](OC(C)=O)[C@]5(CC)C=CCN6CC[C@]43[C@@H]65)C2)C1 [Vincristine sulfate]
Cytotoxicity to NB67 cells (NB67 cells [3]): not cytotoxic

Compound: CO[C@H]1C[C@@H]2CC[C@@H](C)[C@@](O)(O2)C(=O)C(=O)N2CCCC[C@H]2C(=O)O[C@H]([C@H](C)C[C@@H]2CC[C@@H](O)[C@H](OC)C2)CC(=O)[C@H](C)/C=C(\C)[C@@H](O)[C@@H](OC)C(=O)[C@H](C)C[C@H](C)/C=C/C=C/C=C/1C [rapamycin]
Effect on sphere formation of SMS-KCNR cells (SMS-KCNR cells): little effect
Phosphorylation of p70S6K and S6RP [5]: rapidly inhibited
Reduction of sphere-forming ability in treated tumours (NB12 xenograft tumours [6]): 7.75 fold
Time to decrease of cell viability (trypan blue exclusion) (NB12 TICs): 24 h
Apoptosis in NB12 and NB122R cells (NB TICs [7]): induced features of apoptosis
Sensitivity of SH-SY5Y cells, alamarBlue assay (SH-SY5Y cells): not effective
Reduction of tumour weight relative to vehicle-treated controls (NB12 xenograft tumours [4]; 3 mg/kg IP daily): 82.6%
Sensitivity of SK-N-AS cells, alamarBlue assay (SK-N-AS cells): not effective
Effect on sphere formation of SKPs (SKPs): little effect
Reduction of tumour weight relative to vehicle-treated controls (NB88R2 xenograft tumours): 74.0%
